Test results as given in ChEMBL document CHEMBL1177738, “Thiodiketopiperazines produced by the endophytic fungus Epicoccum nigrum” (J Nat Prod, 2010).
Calls of active or inactive are those of the source. The rule behind the calls is not given here.

How the values were obtained:
A549 = assay: Cytotoxicity against human A549 cells; type: functional, cell-based
How it was run: (§1)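 Cytotoxicity against a panel of six human tumor lines (A549, Bel-7402, BGC-823, HCT-8, HCT-116, A2780) was measured in vitro by MTT assay.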

HCT-116 = assay: Cytotoxicity against human HCT116 cells; type: functional, cell-based; how it was run: as §1
A2780 = assay: Cytotoxicity against human A2780 cells; type: functional, cell-based; how it was run: as §1
HCT-8 = assay: Cytotoxicity against human HCT8 cells; type: functional, cell-based; how it was run: as §1
Bel-7402 = assay: Cytotoxicity against human Bel7402 cells; type: functional, cell-based; how it was run: as §1
BGC-823 = assay: Cytotoxicity against human BGC823 cells; type: functional, cell-based; how it was run: as §1
[1] = Antiinflammatory activity in rat PMNC assessed as inhibition of platelet-activating factor-induced beta-glucuronidase release; type: functional
How it was run: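 In vitro assay on rat polymorphonuclear leukocytes stimulated with platelet-activating factor; β-glucuronidase release was measured, with a positive control run alongside. Inhibitory potency is reported as IC50 in µM.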

| Compound | inhibition (A549) | inhibition (HCT-116) | inhibition (A2780) | inhibition (HCT-8) | inhibition (Bel-7402) | inhibition (BGC-823) | IC50 [1] [µM] |
| --- | --- | --- | --- | --- | --- | --- | --- |
| CS[C@@]12C[C@H]3C(=O)CC[C@H](O)[C@H]3N1C(=O)[C@@]13C[C@H]4C(=O)C[C@@H](S1)[C@H](O)[C@H]4N3C2=O | inactive | inactive | inactive | inactive | inactive | inactive |  |
| O=C1CC[C@H](O)[C@H]2[C@H]1C[C@@]13SS[C@]4(C[C@H]5[C@@H]([C@@H](O)CC[C@@H]5O)N4C1=O)C(=O)N23 | inactive | inactive | inactive | inactive | inactive | inactive |  |
| CS[C@@]12C[C@H]3C(=O)C[C@H](O)[C@H](O)[C@H]3N1C(=O)[C@@]13C[C@H]4C(=O)C[C@@H](SS1)[C@H](O)[C@H]4N3C2=O | inactive | inactive | inactive | inactive | inactive | inactive |  |
| CS[C@@]12C[C@H]3[C@@H]([C@@H](O)CC[C@@H]3O)N1C(=O)[C@@]13C[C@H]4C(=O)C[C@@H](S1)[C@H](O)[C@H]4N3C2=O | inactive | inactive | inactive | inactive | inactive | inactive |  |
| CS[C@@]12C[C@H]3C(=O)CC[C@H](O)[C@H]3N1C(=O)[C@@]13C[C@H]4C(=O)C[C@@H](SS1)[C@H](O)[C@H]4N3C2=O [EPICOCCIN M] | inactive | inactive | inactive | inactive | inactive | inactive | 4.16 |
| O=C1C[C@H]2SS[C@@]34C[C@@H]1[C@@H]([C@H]2O)N3C(=O)[C@@]12C[C@H]3C(=O)C[C@@H](S1)[C@H](O)[C@H]3N2C4=O | inactive | inactive | inactive | inactive | inactive | inactive |  |
| C[C@@H]1C(=O)O[C@H]2[C@H](O)[C@@]34[C@H]5C[C@@H](C(C)(C)C)[C@]36[C@@H](OC(=O)[C@@H]6O)O[C@@]4(C(=O)O5)[C@@]12O [GINKOLIDE B] |  |  |  |  |  |  | 2.35 |
| CS[C@@]12CC3=CC=C[C@H](O)[C@H]3N1C(=O)[C@]13C[C@@]4(O)[C@H](C=C[C@H](O)[C@H]4N1C2=O)S3 | inactive | inactive | inactive | inactive | inactive | inactive |  |
| O=C1N[C@@H](Cc2ccccc2)C(=O)N[C@H]1Cc1ccccc1 | inactive | inactive | inactive | inactive | inactive | inactive |  |
| CS[C@@]12C[C@H]3[C@@H]([C@@H](O)CC[C@@H]3O)N1C(=O)[C@]1(SC)C[C@H]3[C@@H]([C@@H](O)CC[C@@H]3O)N1C2=O | inactive | inactive | inactive | inactive | inactive | inactive |  |
| O=C1C[C@H]2SS[C@@]34C[C@@H]1[C@@H]([C@H]2O)N3C(=O)[C@]12C[C@H]3C(=O)[C@H](C[C@H](O)[C@H]3N1C4=O)S2 | inactive | inactive | inactive | inactive | inactive | inactive |  |
| CS[C@@]12C[C@H]3C(=O)CC[C@H](O)[C@H]3N1C(=O)[C@]1(SC)C[C@H]3C(=O)CC[C@H](O)[C@H]3N1C2=O [EPICOCCIN G] | inactive | inactive | inactive | inactive | inactive | inactive | 3.07 |
| O=C1N2[C@H]3[C@H](C[C@]24SS[C@]12C[C@H]1[C@@H]([C@@H](O)CC[C@@H]1O)N2C4=O)[C@@H](O)CC[C@@H]3O | inactive | inactive | inactive | inactive | inactive | inactive |  |
| O=C1C[C@@H]2SS[C@@]34C[C@@H]1[C@@H]([C@H]2O)N3C(=O)[C@@]12C[C@H]3C(=O)C[C@H](SS1)[C@H](O)[C@H]3N2C4=O | inactive | inactive | inactive | inactive | inactive | inactive |  |
| O=C1C[C@H]2SS[C@@]34C[C@@H]1[C@@H]([C@H]2O)N3C(=O)[C@@]12C[C@H]3C(=O)[C@@H](S1)[C@@H](O)[C@H](O)[C@H]3N2C4=O | inactive | inactive | inactive | inactive | inactive | inactive |  |
| O=C1C[C@@H]2SS[C@@]34C[C@@H]1[C@@H]([C@H]2O)N3C(=O)[C@@]12C[C@H]3C(=O)[C@H](S1)[C@H](O)[C@H](O)[C@H]3N2C4=O | inactive | inactive | inactive | inactive | inactive | inactive |  |
| CCO[C@@H]1[C@H](O)[C@@H]2[C@H]3C[C@@]4(S[C@@H]1C3=O)C(=O)N1[C@@H]3[C@@H](O)[C@H]5CC(=O)[C@@H]3C[C@@]1(SS5)C(=O)N24 [EPICOCCIN S] | inactive | inactive | inactive | inactive | inactive | inactive | 4.95 |
| CS[C@@]12C[C@H]3C(=O)C=C[C@H](O)[C@H]3N1C(=O)[C@]1(SC)C[C@H]3C(=O)CC[C@H](O)[C@H]3N1C2=O | inactive | inactive | inactive | inactive | inactive | inactive |  |
| O=C1C[C@H]2S[C@@]34C[C@@H]1[C@@H]([C@H]2O)N3C(=O)[C@@]12C[C@H]3C(=O)[C@@H](S1)[C@H](O)[C@H](O)[C@H]3N2C4=O [EPICOCCIN E] | inactive | inactive | inactive | inactive | inactive | inactive | 1.98 |
| CS[C@@]12C[C@H]3C(=O)CC[C@H](O)[C@H]3N1C(=O)[C@]1(SC)C[C@H]3[C@@H]([C@@H](O)CC[C@@H]3O)N1C2=O | inactive | inactive | inactive | inactive | inactive | inactive |  |
